# Test results from ChEMBL document CHEMBL1926616, “Design, synthesis and biological evaluation of novel glycosylated diphyllin derivatives as topoisomerase II inhibitors” (Eur J Med Chem, 2012).
# Activity calls are given as the source filed them. The rule behind the calls is not given here.
# Assays:
# HL-60 [1] = test: Cell cycle arrest in human HL60 cells assessed as accumulation at G0/G1 phase at 1 uM after 24 hrs using propidium iodide stain by FACS-flow cytometry (reference value: 39%); type: functional
# HL-60 [2] = test: Cell cycle arrest in human HL60 cells assessed as accumulation at S phase at 10 uM after 24 hrs using propidium iodide stain by FACS-flow cytometry (reference value: 38.4%); type: functional
# HL-60 [3] = test: Cell cycle arrest in human HL60 cells assessed as accumulation at G0/G1 phase at 1 to 10 uM using propidium iodide stain by FACS-flow cytometry; type: functional, cell-based; conditions: TDE = time-dependent effect
# KB [4] = test: Cytotoxicity against human KB cells after 72 hrs by sulforhodamine B and MTT assay; type: functional, cell-based
# Outline: (§1)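 Log-phase cells were plated overnight and exposed for 72 h to a 5-concentration gradient, in triplicate wells. SRB arm: 10% cold TCA fixation for 1 h at 4 °C, 4 mg/ml SRB in 1% acetic acid for 15 min, dye dissolved in 10 mM Tris-HCl, read at 520 nm. MTT arm: 5 mg/mL MTT for 4 h at 37 °C, SDS-isobutanol-HCl solubilisation for 12–20 h, read at 570 nm. IC50 by Logit method from at least 3 independent tests.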
# HL-60 [5] = test: Cell cycle arrest in human HL60 cells assessed as accumulation at G0/G1 phase at 10 uM after 24 hrs using propidium iodide stain by FACS-flow cytometry (reference value: 39%); type: functional
# HCT-116 [6] = test: Cytotoxicity against human HCT116 cells after 72 hrs by sulforhodamine B and MTT assay; type: functional, cell-based; conditions: HCT-116, 72 h; outline: as §1
# KB [7] = test: Resistance index, ratio of IC50 for vincristine-selected multi drug-resistant human KB cells to IC50 for human KB cells; type: functional
# Outline: (§2)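 Resistance factor is the IC50 in the resistant line divided by the IC50 in the parental line. Both IC50s come from 72 h SRB/MTT growth-inhibition assays, derived by the Logit method from at least 3 independent tests.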
# HCT-116 [8] = test: Cell cycle arrest in human HCT116 cells assessed as accumulation at G0/G1 phase after 24 hrs using propidium iodide stain by FACS-flow cytometry; type: functional, cell-based
# HL-60 [9] = test: Cell cycle arrest in human HL60 cells assessed as accumulation at G2/M phase at 1 uM after 24 hrs using propidium iodide stain by FACS-flow cytometry (reference value: 22.6%); type: functional
# K562 [10] = test: Cytotoxicity against adriamycin-selected multi drug-resistant human K562 cells after 72 hrs by sulforhodamine B and MTT assay; type: functional, cell-based; conditions: K562, 72 h
# Outline: (§3)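 Log-phase cells were seeded, preincubated (overnight for SRB, 24 h for MTT), then given a five-concentration gradient in triplicate wells for 72 h. For MTT, reagent was added for 4 h at 37 °C, solubilized in SDS-isobutanol-HCl for 12-20 h, and read at 570 nm. IC50 was derived by the Logit method from at least 3 independent tests.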
# HCT-116 [11] = test: Cell cycle arrest in human HCT116 cells assessed as accumulation at G0/G1 phase at 1 to 10 uM using propidium iodide stain by FACS-flow cytometry; type: functional, cell-based; conditions: TDE = time-dependent effect
# HL-60 [12] = test: Cell cycle arrest in human HL60 cells assessed as accumulation at S phase at 1 uM after 24 hrs using propidium iodide stain by FACS-flow cytometry (reference value: 38.4%); type: functional
# HCT-116 [13] = test: Cell cycle arrest in human HCT116 cells assessed as accumulation at G2/M phase after 24 hrs using propidium iodide stain by FACS-flow cytometry; type: functional, cell-based
# K562 [14] = test: Resistance index, ratio of IC50 for adriamycin-selected multi drug-resistant human K562 cells to IC50 for human K562 cells; type: functional; outline: as §2
# HL-60 [15] = test: Cell cycle arrest in human HL60 cells assessed as accumulation at G0/G1 phase after 24 hrs using propidium iodide stain by FACS-flow cytometry; type: functional, cell-based
# HCT-116 [16] = test: Cell cycle arrest in human HCT116 cells assessed as accumulation at G2/M phase at 1 to 10 uM after 24 hrs using propidium iodide stain by FACS-flow cytometry; type: functional, cell-based
# HCT-116 [17] = test: Cell cycle arrest in human HCT116 cells assessed as accumulation at G0/G1 phase at 1 to 10 uM after 24 hrs using propidium iodide stain by FACS-flow cytometry; type: functional, cell-based
# HL-60 [18] = test: Induction of apoptosis in human HL60 cells assessed as DNA fragmentation at 10 uM after 36 hrs by gel electrophoresis; type: functional, cell-based
# Outline: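 HL-60 cells were seeded and exposed to compound for 36 h. Harvested cells were lysed with an equal volume of 1.2% SDS, and the fragmented DNA was extracted and resolved by gel electrophoresis.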
# KB [19] = test: Cytotoxicity against vincristine-selected multi drug-resistant human KB cells after 72 hrs by sulforhodamine B and MTT assay; type: functional, cell-based; outline: as §3
# HL-60 [20] = test: Cell cycle arrest in human HL60 cells assessed as accumulation at G2/M phase after 24 hrs using propidium iodide stain by FACS-flow cytometry; type: functional, cell-based
# MCF7 = test: Cytotoxicity against human MCF7 cells after 72 hrs by sulforhodamine B and MTT assay; type: functional, cell-based; conditions: MCF7, 72 h; outline: as §1
# HL-60 [21] = test: Cell cycle arrest in human HL60 cells assessed as accumulation at G2/M phase at 10 uM after 24 hrs using propidium iodide stain by FACS-flow cytometry (reference value: 22.6%); type: functional
# HL-60 [22] = test: Cell cycle arrest in human HL60 cells assessed as accumulation at G2/M phase at 1 to 10 uM using propidium iodide stain by FACS-flow cytometry; type: functional, cell-based; conditions: TDE = time-dependent effect
# HCT-116 [23] = test: Cell cycle arrest in human HCT116 cells assessed as accumulation at G2/M phase at 1 to 10 uM using propidium iodide stain by FACS-flow cytometry; type: functional, cell-based; conditions: TDE = time-dependent effect
# [24] = target: DNA topoisomerase 2-alpha (Homo sapiens) (UniProt P11388); test: Inhibition of human topoisomerase 2-mediated decatenation of kinetoplast DNA at 100 uM after 15 mins by agarose gel electrophoresis
# Chain of DNA topoisomerase 2-alpha (Homo sapiens) (P11388 whole entry): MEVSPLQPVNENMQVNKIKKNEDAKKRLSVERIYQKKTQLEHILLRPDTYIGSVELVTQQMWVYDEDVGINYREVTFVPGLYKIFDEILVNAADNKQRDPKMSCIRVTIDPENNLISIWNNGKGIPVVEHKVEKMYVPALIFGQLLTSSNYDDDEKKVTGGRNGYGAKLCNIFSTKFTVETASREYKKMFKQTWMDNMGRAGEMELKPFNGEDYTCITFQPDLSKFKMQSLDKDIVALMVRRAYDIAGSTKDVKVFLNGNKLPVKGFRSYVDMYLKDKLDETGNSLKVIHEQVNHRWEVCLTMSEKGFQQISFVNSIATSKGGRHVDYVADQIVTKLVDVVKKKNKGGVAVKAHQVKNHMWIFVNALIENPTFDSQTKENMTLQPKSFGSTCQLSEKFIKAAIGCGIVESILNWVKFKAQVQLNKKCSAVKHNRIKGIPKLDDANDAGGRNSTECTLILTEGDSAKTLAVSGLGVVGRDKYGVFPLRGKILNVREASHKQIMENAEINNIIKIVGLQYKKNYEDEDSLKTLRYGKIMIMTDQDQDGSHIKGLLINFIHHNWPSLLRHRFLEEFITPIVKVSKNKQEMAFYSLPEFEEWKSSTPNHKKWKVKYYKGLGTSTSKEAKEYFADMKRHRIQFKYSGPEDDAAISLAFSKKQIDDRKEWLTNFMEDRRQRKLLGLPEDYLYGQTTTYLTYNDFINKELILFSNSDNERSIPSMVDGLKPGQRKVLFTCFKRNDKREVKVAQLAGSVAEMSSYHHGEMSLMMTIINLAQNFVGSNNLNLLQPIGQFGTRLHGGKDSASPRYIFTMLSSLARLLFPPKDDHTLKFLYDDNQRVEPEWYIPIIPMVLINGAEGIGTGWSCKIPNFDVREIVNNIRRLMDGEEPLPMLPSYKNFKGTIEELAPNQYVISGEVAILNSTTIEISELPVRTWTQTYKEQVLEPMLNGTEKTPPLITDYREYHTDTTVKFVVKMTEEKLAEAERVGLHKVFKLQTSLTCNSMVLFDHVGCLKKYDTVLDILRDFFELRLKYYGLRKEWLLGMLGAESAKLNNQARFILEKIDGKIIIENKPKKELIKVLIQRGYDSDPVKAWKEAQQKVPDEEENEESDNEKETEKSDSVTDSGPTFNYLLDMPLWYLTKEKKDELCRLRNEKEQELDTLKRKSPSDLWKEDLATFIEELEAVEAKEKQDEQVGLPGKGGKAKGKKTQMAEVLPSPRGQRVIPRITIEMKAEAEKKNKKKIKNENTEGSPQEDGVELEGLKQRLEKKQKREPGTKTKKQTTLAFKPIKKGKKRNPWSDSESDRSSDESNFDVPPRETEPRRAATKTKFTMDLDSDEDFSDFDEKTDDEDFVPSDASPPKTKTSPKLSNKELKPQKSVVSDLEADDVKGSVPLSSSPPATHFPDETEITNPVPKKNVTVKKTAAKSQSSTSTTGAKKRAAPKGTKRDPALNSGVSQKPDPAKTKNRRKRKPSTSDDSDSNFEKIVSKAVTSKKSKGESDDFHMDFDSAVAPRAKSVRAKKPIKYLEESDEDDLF
# Outline: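 ATP-dependent kDNA decatenation by 1 unit Topo II in 50 mM Tris-HCl pH 7.7, 50 mM KCl, 5 mM MgCl2, 1 mM ATP, 0.5 mM DTT, 0.5 mM EDTA and BSA, run for 15 min at 37 °C. Stopped with 10% SDS, then run on 1% agarose in TAE at 4 V/cm for 1 h and stained with ethidium bromide.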
# K562 [25] = test: Cytotoxicity against human K562 cells after 72 hrs by sulforhodamine B and MTT assay; type: functional, cell-based; conditions: K562, 72 h; outline: as §3
Compound,IC50 (KB [4]) [nM],IC50 (HCT-116 [6]) [nM],Ratio IC50 (KB [7]),IC50 (K562 [10]) [µM],Ratio IC50 (K562 [14]),IC50 (KB [19]) [nM],IC50 (MCF7) [nM],inhibition [24],IC50 (K562 [25]) [µM],further results
COc1cc2c(O[C@@H]3O[C@@H]4CO[C@@H](C)O[C@H]4[C@H](O)[C@H]3O)c3c(c(-c4ccc5c(c4)OCO5)c2cc1OC)C(=O)OC3,3,8,25.3,0.853,19.4,76,4,Active,0.044,Activity (HL-60 [1]): 53.6%; Activity (HL-60 [2]): 19.2%; Activity (HL-60 [3]): tde; Activity (HL-60 [5]): 56.2%; Activity (HCT-116 [8]): Dose-dependent effect; Activity (HL-60 [9]): 22.9%; Activity (HCT-116 [11]): tde; Activity (HL-60 [12]): 23.4%; Activity (HCT-116 [13]): Dose-dependent effect; Activity (HL-60 [15]): Dose-dependent effect; Activity (HCT-116 [16]): Active; Activity (HCT-116 [17]): Active; Activity (HL-60 [18]): Active; Activity (HL-60 [20]): Dose-dependent effect; Activity (HL-60 [21]): 24.6%; Activity (HL-60 [22]): tde; Activity (HCT-116 [23]): tde
COc1cc([C@@H]2c3cc4c(cc3[C@@H](O[C@@H]3O[C@@H]5CO[C@@H](C)O[C@H]5[C@H](O)[C@H]3O)[C@H]3COC(=O)[C@H]23)OCO4)cc(OC)c1O [ETOPOSIDE],850,910,180.3,243,47.1,153000,1090,inactive,5.16,
COC[C@H]1O[C@@H](Oc2c3c(c(-c4ccc5c(c4)OCO5)c4cc(OC)c(OC)cc24)C(=O)OC3)[C@H](O)[C@@H](O)[C@@H]1O,4500,> 10000,,,,,> 10000,inactive,,
COc1cc2c(O)c3c(c(-c4ccc5c(c4)OCO5)c2cc1OC)C(=O)OC3 [DIPHYLLIN],780,3540,4,23.5,14.1,3150,540,Active,1.67,
COc1cc2c(O[C@@H]3OC[C@@H](O)[C@H](O)[C@H]3O)c3c(c(-c4ccc5c(c4)OCO5)c2cc1OC)C(=O)OC3,410,820,2.9,58.8,13.4,1190,1550,inactive,4.4,Activity (HL-60 [1]): 45.6%; Activity (HL-60 [2]): 33.8%; Activity (HL-60 [3]): tde; Activity (HL-60 [5]): 47%; Activity (HCT-116 [8]): Dose-dependent effect; Activity (HL-60 [9]): 18.9%; Activity (HCT-116 [11]): tde; Activity (HL-60 [12]): 35.5%; Activity (HCT-116 [13]): Dose-dependent effect; Activity (HL-60 [15]): Dose-dependent effect; Activity (HCT-116 [16]): Active; Activity (HCT-116 [17]): Active; Activity (HL-60 [18]): Active; Activity (HL-60 [20]): Dose-dependent effect; Activity (HL-60 [21]): 19.2%; Activity (HL-60 [22]): tde; Activity (HCT-116 [23]): tde
COc1cc2c(O[C@@H]3O[C@H](CO)[C@H](O)[C@H](O)[C@H]3O)c3c(c(-c4ccc5c(c4)OCO5)c2cc1OC)C(=O)OC3,4890,> 10000,,,,,4110,inactive,,
COc1cc2c(O[C@@H]3O[C@@H]4COC(C)(C)O[C@H]4[C@H](O)[C@H]3O)c3c(c(-c4ccc5c(c4)OCO5)c2cc1OC)C(=O)OC3,10,43,,,,,53,Active,,
COc1cccc2c1C(=O)c1c(O)c3c(c(O)c1C2=O)C[C@@](O)(C(=O)CO)C[C@@H]3O[C@H]1C[C@H](N)[C@H](O)[C@H](C)O1 [DOXORUBICIN],,,,,132.2,,,,,
